Only some compounds are listed: those with a hit (about 2.9% of all), similar ones and a draw of the others.
TRPC6 inhibitor = mouse TRPC6 channel inhibitors, primary screen, cell-based, HEK293, membrane potential dye | AID 2553, 2010 | Short transient receptor potential channel 6 (Mus musculus), Q61143 | ACh-evoked depolarization; stronger effect = lower value | B-score at 10 µM | 310,000 tested, 1.1% active;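 active = B-score under library mean minus 3 SD, initial fluorescence not abnormally high, positive integrated signal ratio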;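 note: B-score derived from integrated fluorescence ratio over the kinetic read; more negative B-score means stronger inhibition of depolarization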
Target sequence (Q61143 whole entry, looked up): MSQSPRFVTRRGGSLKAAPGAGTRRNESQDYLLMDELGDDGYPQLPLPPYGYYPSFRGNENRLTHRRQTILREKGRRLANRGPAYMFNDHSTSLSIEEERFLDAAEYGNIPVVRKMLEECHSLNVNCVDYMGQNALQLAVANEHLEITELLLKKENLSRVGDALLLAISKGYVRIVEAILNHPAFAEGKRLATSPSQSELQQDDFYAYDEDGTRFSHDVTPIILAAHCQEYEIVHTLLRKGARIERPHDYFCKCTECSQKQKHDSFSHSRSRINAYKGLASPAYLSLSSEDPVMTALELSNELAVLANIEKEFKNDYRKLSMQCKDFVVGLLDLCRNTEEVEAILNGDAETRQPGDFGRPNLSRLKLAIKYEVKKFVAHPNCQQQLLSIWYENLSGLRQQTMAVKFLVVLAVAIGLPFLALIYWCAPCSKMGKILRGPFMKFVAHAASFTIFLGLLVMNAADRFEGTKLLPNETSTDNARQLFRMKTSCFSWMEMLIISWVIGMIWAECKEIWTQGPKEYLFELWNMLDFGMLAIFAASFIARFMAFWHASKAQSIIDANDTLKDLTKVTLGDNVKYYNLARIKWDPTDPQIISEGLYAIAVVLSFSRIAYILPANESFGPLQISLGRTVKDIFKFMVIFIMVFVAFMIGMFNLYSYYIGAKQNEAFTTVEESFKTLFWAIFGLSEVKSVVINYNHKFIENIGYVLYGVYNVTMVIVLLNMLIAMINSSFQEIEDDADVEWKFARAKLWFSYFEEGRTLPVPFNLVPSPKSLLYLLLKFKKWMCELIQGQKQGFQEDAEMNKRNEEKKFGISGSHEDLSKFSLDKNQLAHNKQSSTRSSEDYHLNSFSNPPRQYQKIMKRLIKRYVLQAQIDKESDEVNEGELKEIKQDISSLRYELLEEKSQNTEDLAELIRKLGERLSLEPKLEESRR
TRPC4 act = activators of mouse TRPC4 channel, primary screen, Fluo4 calcium, HEK293 TRPC4beta/mu-opioid cells; 310,000 tested, 0.49% active; B-score at 10 µM; Fluo4 calcium fluorescence; stronger effect = higher value; Short transient receptor potential channel 4 (Mus musculus), Q9QUQ5;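 active = B-score above 5 SD of library B-scores, and initial fluorescence ratio not above library mean plus 5 SD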;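 note: positive B-score marks a calcium rise read as TRPC4 activation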
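System: HEK293 cells stably co-expressing mouse TRPC4beta and mu-opioid receptor; Schedule: Fluo4 dye loading 45 min at room temperature, 110 s recording; Detection: Fluo4 fluorescence, kinetic; Evaluation: B-scored integrated calcium fluorescence ratio; Controls: buffer (low) and maximal DAMGO (high).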
TRPC4 PAM = positive allosteric modulators of TRPC4, primary screen, cell-based, mouse TRPC4beta, HEK293 mu-opioid, Fluo-4 calcium; DAMGO EC20, Fluo-4 Ca2+ flux; stronger effect = higher value; B-score at 10 µM; 310,000 tested, 0.42% active; AID 2227, 2009;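 active = B-score of calcium response area above 5 SD of library B-scores, with initial fluorescence ratio within 5 SD of library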
Kir21 block = inhibitors of mouse Kir2.1 inward-rectifier potassium channel | HEK293-Kir2.1, FluxOR thallium flux fluorescence; stronger effect = lower value | AID 1672, 2009 | B-score at 10 µM | 310,000 tested, 0.85% active;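 active = fluorescence ratio B-score at or below minus 3 SD of library scores, with starting-brightness B-score within 2 SD, cut at about -4.2 in these data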;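 note: channel flux triggered by added potassium and thallium sulfate stimulus; B-score of peak minus minimum fluorescence over baseline after thallium stimulus; more negative B-score means stronger Kir2.1 block with less thallium influx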
TRPC4 block = inhibitors of mouse TRPC4 channel, primary screen, Fluo4 calcium, HEK293 TRPC4beta/mu-opioid cells. DAMGO-evoked Fluo4 calcium flux; stronger effect = lower value. B-score at 10 µM. 300,000 tested, 0.39% active;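 active = B-score over 3 SD under the library average, no early fluorescence shift, positive overall ratio signal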
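Assay system – HEK293 line stably carrying TRPC4beta and mu-opioid receptor · Doses – single dose · Detection – Fluo4 calcium-dye fluorescence, kinetic read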
TRPC6 act = mouse TRPC6 channel activators, primary screen, cell-based, HEK293, membrane potential dye; B-score at 10 µM; HEK293-TRPC6 membrane potential dye fluorescence; stronger effect = higher value; 310,000 tested, 0.13% active; Short transient receptor potential channel 6 (Mus musculus), Q61143;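 active = B-score of the integrated fluorescence ratio above library mean plus 3 SD, and starting fluorescence ratio within library mean plus 5 SD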;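 note: higher score means more depolarization so channel activation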
Numbers stand for hits.

How did CCOC(=O)CS(=O)(=O)c1nc(-c2ccc(F)cc2)cc(C(F)(F)F)n1 do in these assays?
TRPC6 inhibitor: inactive; TRPC4 act: inactive; TRPC4 PAM: inactive; Kir21 block: -4.5; TRPC4 block: inactive; TRPC6 act: inactive

How did COc1ccc(CNCC(O)(c2ccccc2)c2ccc(F)cc2)cc1 (configuration not stated) do in these assays?
TRPC6 inhibitor: inactive; TRPC4 act: inactive; TRPC4 PAM: inactive; Kir21 block: -7.05; TRPC4 block: inactive; TRPC6 act: inactive

Results for CCOC(=O)C1(Cc2ccccc2C)CCCN(Cc2ccc(NC(C)=O)cc2)C1 (configuration not stated) ?
TRPC6 inhibitor: inactive; TRPC4 act: inactive; TRPC4 PAM: inactive; Kir21 block: inactive; TRPC4 block: -9; TRPC6 act: inactive

Results for CC(C)Oc1ccc(C(CC(=O)O)Cc2ccccc2)cc1 (configuration not stated) ?
TRPC6 inhibitor: inactive; TRPC4 act: inactive; TRPC4 PAM: inactive; Kir21 block: inactive; TRPC4 block: inactive; TRPC6 act: inactive

Results for COCCNC(=O)C(c1cccnc1)N(Cc1ccc(C)cc1)C(=O)Cn1nnc2ccccc21 (configuration not stated) ?
TRPC6 inhibitor: inactive; TRPC4 act: inactive; TRPC4 PAM: inactive; Kir21 block: inactive; TRPC4 block: inactive; TRPC6 act: inactive

How did Cc1ccc(C)c(N2CCN(CCCNC(=O)Cn3c(=O)c4cccn4c4cccnc43)CC2)c1 do in these assays?
TRPC6 inhibitor: inactive; TRPC4 act: inactive; TRPC4 PAM: inactive; Kir21 block: inactive; TRPC4 block: -5; TRPC6 act: inactive

How did O=[N+]([O-])c1cccc(-c2nnc(C3CC3)o2)c1 do in these assays?
TRPC6 inhibitor: inactive; TRPC4 act: inactive; TRPC4 PAM: inactive; Kir21 block: inactive; TRPC4 block: -6; TRPC6 act: inactive

What do the screens show for `CCCN1CCC(NC(=O)Cc2cccc(C)c2)CC1`?
TRPC6 inhibitor: inactive; TRPC4 act: 89; TRPC4 PAM: inactive; Kir21 block: inactive; TRPC4 block: inactive; TRPC6 act: inactive

Results for COc1ccccc1N1CCN(CC(C)N(C(=O)C2CCCCC2)c2ccccn2)CC1 (configuration not stated) ?
TRPC6 inhibitor: inactive; TRPC4 act: inactive; TRPC4 PAM: inactive; Kir21 block: inactive; TRPC4 block: -6; TRPC6 act: inactive

How did CC(c1ccccc1C(O)(c1ccccc1)c1ccccc1)N(C)C (configuration not stated) do in these assays?
TRPC6 inhibitor: inactive; TRPC4 act: 103; TRPC4 PAM: inactive; Kir21 block: -6.2; TRPC4 block: inactive; TRPC6 act: inactive

How did CCn1c2ccccc2c2cc(NC(=O)CNCc3ccccc3OC)ccc21 do in these assays?
TRPC6 inhibitor: inactive; TRPC4 act: inactive; TRPC4 PAM: inactive; Kir21 block: inactive; TRPC4 block: inactive; TRPC6 act: inactive

What do the screens show for `CC(C)C[C@H]1CN=C(Nc2ccccc2)N1CCC1CCCC1`?
TRPC6 inhibitor: inactive; TRPC4 act: inactive; TRPC4 PAM: inactive; Kir21 block: inactive; TRPC4 block: inactive; TRPC6 act: inactive

What do the screens show for `CC(=O)OCC[C@H](NS(=O)(=O)OCC(Cl)(Cl)Cl)c1ccccc1`?
TRPC6 inhibitor: inactive; TRPC4 act: inactive; TRPC4 PAM: inactive; Kir21 block: inactive; TRPC4 block: inactive; TRPC6 act: inactive

What do the screens show for `CNCC(=O)N1CCN(c2ncc(C(F)(F)F)cc2Cl)CC1`?
TRPC6 inhibitor: inactive; TRPC4 act: 189; TRPC4 PAM: inactive; Kir21 block: inactive; TRPC4 block: inactive; TRPC6 act: inactive

Results for O=C(O)c1ccc(N2CCS(=O)(=O)CC2)cc1 ?
TRPC6 inhibitor: inactive; TRPC4 act: inactive; TRPC4 PAM: inactive; Kir21 block: inactive; TRPC4 block: inactive; TRPC6 act: inactive

Results for O=C(CSc1nccn1-c1ccc(Cl)cc1)NCc1ccc2c(c1)OCO2 ?
TRPC6 inhibitor: inactive; TRPC4 act: inactive; TRPC4 PAM: inactive; Kir21 block: -4.5; TRPC4 block: inactive; TRPC6 act: inactive

Results for CC/C(=N\NC(=O)C(N)=O)c1ccccc1O ?
TRPC6 inhibitor: inactive; TRPC4 act: inactive; TRPC4 PAM: inactive; Kir21 block: inactive; TRPC4 block: inactive; TRPC6 act: inactive

Results for Cc1cc(N2CCN(c3ncccn3)CC2)nc2c(C)cccc12 ?
TRPC6 inhibitor: inactive; TRPC4 act: inactive; TRPC4 PAM: inactive; Kir21 block: inactive; TRPC4 block: inactive; TRPC6 act: inactive

How did CC(C)N1CCN(Cc2ccoc2)CC1CCO (configuration not stated) do in these assays?
TRPC6 inhibitor: inactive; TRPC4 act: inactive; TRPC4 PAM: inactive; Kir21 block: inactive; TRPC4 block: inactive; TRPC6 act: inactive

Results for CCOc1cc(CN2CCCC(C(=O)c3cccc(C(F)(F)F)c3)C2)ccc1O (configuration not stated) ?
TRPC6 inhibitor: inactive; TRPC4 act: inactive; TRPC4 PAM: inactive; Kir21 block: inactive; TRPC4 block: -7; TRPC6 act: inactive

How did CSCC(C)N1CCC(Oc2cccc(C(=O)NCc3ccccn3)c2)CC1 (configuration not stated) do in these assays?
TRPC6 inhibitor: -5.7; TRPC4 act: inactive; TRPC4 PAM: inactive; Kir21 block: inactive; TRPC4 block: inactive; TRPC6 act: inactive

What do the screens show for `COC(=O)c1cnc(Oc2c(Cl)cc(N)cc2Cl)cc1C(F)(F)F`?
TRPC6 inhibitor: inactive; TRPC4 act: inactive; TRPC4 PAM: 22; Kir21 block: inactive; TRPC4 block: inactive; TRPC6 act: inactive

Results for CCCCN(CC)CCCNC(=O)Cn1nc(Cc2cccnc2)c2ccccc2c1=O ?
TRPC6 inhibitor: inactive; TRPC4 act: 134; TRPC4 PAM: inactive; Kir21 block: inactive; TRPC4 block: inactive; TRPC6 act: inactive

What do the screens show for `S=c1[nH]nc([C@@H]2C[C@H]2c2ccccc2)n1-c1ccccc1Cl`?
TRPC6 inhibitor: inactive; TRPC4 act: inactive; TRPC4 PAM: inactive; Kir21 block: inactive; TRPC4 block: inactive; TRPC6 act: inactive

What do the screens show for `COc1ccccc1N1CCN(CCN(C(=O)C2CCCCC2)c2ccccn2)CC1`?
TRPC6 inhibitor: inactive; TRPC4 act: inactive; TRPC4 PAM: inactive; Kir21 block: inactive; TRPC4 block: inactive; TRPC6 act: inactive

Results for CN1C(=O)CC(=O)N(C)c2cc(S(=O)(=O)N(C)Cc3ccccc3)ccc21 ?
TRPC6 inhibitor: inactive; TRPC4 act: inactive; TRPC4 PAM: inactive; Kir21 block: inactive; TRPC4 block: inactive; TRPC6 act: inactive
